Data set [1] has as its system Human immunodeficiency virus. The data set can be described thus: Inhibition of HIV reverse transcriptase activity at 100 ug/ml incubated at 37 degC for 1 hr by ELISA RT assay. Put shortly: (§1)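 Colorimetric ELISA kit: template/primer with dNTPs (digoxigenin- and biotin-labelled dUTP) plus HIV-1 RT in lysis buffer, 60 µl total, 37 °C for 1 h; no-RT lysis buffer as negative control. Product captured on streptavidin plate 1 h at 37 °C, anti-DIG-POD (200 mU/mL) 1 h, ABTS substrate; OD 405 nm (reference 490 nm).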

The test system of data set [2] is Plasmodium falciparum. Briefly: Antimalarial activity against chloroquine resistant Plasmodium falciparum K1 infected in RBCs incubated for 72 hrs by SYBRgreen dye based fluorometric assay. It counts as functional, organism-based. To be noted: K1, 72 h. The method in brief: (§2)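 Parasites kept in RPMI-1640 (HEPES) with 0.5% AlbuMaxII, 0.2% glucose, 0.2% NaHCO3, 15 µM hypoxanthine, 37 °C, 5% CO2. Compounds in DMSO (10mg/mL stock), two-fold serial dilutions. Infected erythrocytes added at 4% haematocrit, 1% parasitaemia, incubated 72 h. Lysis buffer with SYBR green added for 4 h in the dark at room temp. Fluorescence read at ex 485/em 535 nm. IC50 taken from parasite DNA content relative to controls.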

The test system of data set [3] is Plasmodium falciparum. The data set can be described thus: Antimalarial activity against chloroquine sensitive Plasmodium falciparum 3D7 infected in RBCs incubated for 72 hrs by SYBRgreen dye based fluorometric assay. It counts as functional, organism-based. The conditions noted are these: 3D7, 72 h. The method in brief: as §2
Data set [4] concerns Human immunodeficiency virus. The data set can be described thus: Inhibition of HIV reverse transcriptase activity at 10 ug/ml incubated at 37 degC for 1 hr by ELISA RT assay. The method in brief:
as §1

Data set [5] in a line: Selectivity index, ratio of CC50 for african green monkey Vero C1008 cells to IC50 for chloroquine sensitive Plasmodium falciparum 3D7. It is filed as functional. Put shortly: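 SI = CC50 in Vero cells (resazurin, 72 h) divided by IC50 against P. falciparum 3D7. The IC50 came from a SYBR green assay: cultures in RPMI-1640 with 0.5% AlbuMaxII and 15 µM hypoxanthine, 4% haematocrit, 1% parasitaemia, two-fold dilutions, 72 h at 37 °C. Lysis with SYBR green for 4 h, read at ex 485/em 535 nm.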

A short description of data set [6]: Selectivity index, ratio of CC50 for african green monkey Vero C1008 cells to IC50 for chloroquine resistant Plasmodium falciparum K1. It counts as functional. The method in brief:
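Vero C1008 cells grown in MEM with 15% FBS. Seeded at 1 × 10^5 cells/mL, left to adhere overnight, then exposed to serial compound dilutions for 72 h. Viability read by resazurin fluorescence after 4 h and CC50 derived. SI = CC50 / IC50 against K1, with IC50 from the 72 h SYBR green parasite assay.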

The nature of data set [7]: Cytotoxicity against african green monkey Vero C1008 cells incubated for 72 hrs by resazurin dye based fluorometric assay. To be noted: chlorocebus sabaeus. It is filed as cell-based. Put shortly: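 Vero (C1008) cells grown in MEM with 15% FBS, 37 °C, 5% CO2; trypsinized, seeded at 1 × 10^5 cells/mL and left to adhere overnight. Serial compound dilutions added for 72 h. Resazurin added, fluorescence read after 4 h; CC50 derived from viability.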

Values after ≈ are worked out from the molar mass of the structure shown. Bounds are passed on as bounds.

Take `CC1=CSC2=NC(/C=C/c3ccc(Br)cc3)=C(C(=O)/C=C/c3ccc(Br)cc3)C(c3ccc(Cl)cc3)N12` (stereo not given): the inhibition is 26.5% in data set [1] and 17.8% in data set [4]. The IC50 with Plasmodium falciparum [2] came to 1.22 µg/mL (≈ 1.87 µM); in the data set on Plasmodium falciparum [3], 1.27 µg/mL (≈ 1.95 µM). Besides, the figures for the “Ratio CC50/IC50” value in data set [5] and in data set [6] were 330.51 and 344.06, respectively. For the same compound, the CC50 at 72 h in data set [7] worked out at 420 µg/mL (≈ 643 µM).
In the case of `COc1ccc(/C=C/C(=O)C2=C(/C=C/c3ccc(OC)cc3)N=C3SC=C(C)N3C2c2ccccc2)cc1` (stereo not given), the values for the inhibition in data set [1] and in data set [4] were 32.7% and 40.6%, respectively. Further, the half-maximal inhibitory concentration (IC50) in the data set with Plasmodium falciparum [2] is less than 0.76 µg/mL; in the data set on Plasmodium falciparum [3], 2.19 µg/mL (≈ 4.21 µM). The “Ratio CC50/IC50” value in data set [5] is 163.56; in data set [6], more than 471.31. Also, in data set [7], the midpoint of cytotoxicity, the CC50 at 72 h, lay at 358 µg/mL (≈ 688 µM).
Take `CC1=CSC2=NC(/C=C/c3ccc(OCc4ccccc4)cc3)=C(C(=O)/C=C/c3ccc(OCc4ccccc4)cc3)C(c3ccccc3)N12` (stereo not given): the figures for the inhibition in data set [1] and in data set [4] were 56.3% and 47.7%, respectively. Further, the IC50 in the data set with Plasmodium falciparum [2] amounted to 4.3 µg/mL (≈ 6.39 µM); in the data set with Plasmodium falciparum [3], 24.5 µg/mL (≈ 36.4 µM). The entries for the “Ratio CC50/IC50” value in data set [5] and in data set [6] were more than 20.39 and more than 116.28, respectively. This compound came in with a CC50 at 72 h in data set [7] of more than 500 µg/mL.
On to `CC1=CSC2=NC(/C=C/c3ccc(Cl)cc3)=C(C(=O)/C=C/c3ccc(Cl)cc3)C(c3ccccc3)N12` (stereo not given), for which the inhibition in data set [1] turned out to be 53.4%; in data set [4], 42.6%. In addition, the IC50 with Plasmodium falciparum [2] stood at 2.71 µg/mL (≈ 5.12 µM); in the data set with Plasmodium falciparum [3] it was 5.15 µg/mL (≈ 9.73 µM). Further, the figures for the “Ratio CC50/IC50” value in data set [5] and in data set [6] were 49.03 and 93.17, respectively. The compound also showed a cytotoxic concentration (CC50) at 72 h in data set [7] of 252 µg/mL (≈ 477 µM).
As to `CC1=CSC2=NC(/C=C/c3ccccc3)=C(C(=O)/C=C/c3ccccc3)C(c3ccccc3)N12` (stereo not given), the inhibition in data set [1] came out at 49.6%; in data set [4], 42.3%. Further, the IC50 came out at 0.79 µg/mL (≈ 1.72 µM) in the data set with Plasmodium falciparum [2] and 0.57 µg/mL (≈ 1.24 µM) with Plasmodium falciparum [3]. The “Ratio CC50/IC50” value in data set [5] is 342.93; in data set [6] it was 247.43. Half-maximal cytotoxicity in data set [7] (CC50 at 72 h) was put at 195 µg/mL (≈ 424 µM).

(Values after ChEMBL document CHEMBL2062476, “One pot efficient diversity oriented synthesis of polyfunctional styryl thiazolopyrimidines and their bio-evaluation as antimalarial and anti-HIV agents” (Eur J Med Chem, 2012).)
